{"source": "ChEMBL document CHEMBL4823264", "about": "“Efficient Dimerization Disruption of Leishmania infantum Trypanothione Reductase by Triazole-phenyl-thiazoles” (J Med Chem, 2021)", "key": {"[1]": {"assay": "Selectivity index, ratio of EC50 for human HepG2 cells to EC50 for promastigote stage of Leishmania infantum MCAN/ES/89/IPZ229/1/89 infected in human HepG2 cells", "assay_type": "toxicity, cell-based", "details": "read-out: Ratio EC50"}, "[2]": {"assay": "Selectivity index, ratio of EC50 for human HepG2 cells to EC50 for axenic amastigote stage of Leishmania infantum MCAN/ES/89/IPZ229/1/89 infected in human HepG2 cells", "assay_type": "toxicity, cell-based", "details": "read-out: Ratio EC50"}, "[3]": {"target": "Trypanothione reductase (Leishmania infantum) (UniProt A4HSF7)", "sequence (A4HSF7 as listed by the source)": "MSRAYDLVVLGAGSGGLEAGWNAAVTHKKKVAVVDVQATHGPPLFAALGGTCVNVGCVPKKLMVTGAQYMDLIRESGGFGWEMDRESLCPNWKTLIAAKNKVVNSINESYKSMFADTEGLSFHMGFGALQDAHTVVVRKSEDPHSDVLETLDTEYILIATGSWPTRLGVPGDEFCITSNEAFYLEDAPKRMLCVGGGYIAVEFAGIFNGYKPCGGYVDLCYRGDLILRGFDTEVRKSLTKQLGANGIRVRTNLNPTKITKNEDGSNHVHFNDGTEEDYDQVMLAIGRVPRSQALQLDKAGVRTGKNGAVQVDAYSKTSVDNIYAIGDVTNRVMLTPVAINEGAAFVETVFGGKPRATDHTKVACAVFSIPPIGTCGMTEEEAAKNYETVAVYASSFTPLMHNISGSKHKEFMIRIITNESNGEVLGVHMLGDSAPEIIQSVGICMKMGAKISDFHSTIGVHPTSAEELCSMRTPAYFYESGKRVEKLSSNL", "assay": "Inhibition of recombinant His-FLAG-tagged Leishmania infantum TryR dimerization expressed in Escherichia coli […] assessed as reduction in TryR dimer at 20 uM using TS2 as substrate after 16 hrs by ELISA relative to control", "summary_of_the_method": "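HIS-FLAG-tagged LiTryR at 400 nM incubated 16 h at 37 °C in 300 mM NaCl, 50 mM Tris pH 8.0 with 3.12–75 μM compound, then centrifuged. Supernatant captured on anti-FLAG plates and detected with anti-HIS-HRP and OPD at 490 nm.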"}, "[4]": {"target": "T1, Glutathione reductase, mitochondrial (Homo sapiens) (UniProt P00390)", "T1 sequence (whole entry)": "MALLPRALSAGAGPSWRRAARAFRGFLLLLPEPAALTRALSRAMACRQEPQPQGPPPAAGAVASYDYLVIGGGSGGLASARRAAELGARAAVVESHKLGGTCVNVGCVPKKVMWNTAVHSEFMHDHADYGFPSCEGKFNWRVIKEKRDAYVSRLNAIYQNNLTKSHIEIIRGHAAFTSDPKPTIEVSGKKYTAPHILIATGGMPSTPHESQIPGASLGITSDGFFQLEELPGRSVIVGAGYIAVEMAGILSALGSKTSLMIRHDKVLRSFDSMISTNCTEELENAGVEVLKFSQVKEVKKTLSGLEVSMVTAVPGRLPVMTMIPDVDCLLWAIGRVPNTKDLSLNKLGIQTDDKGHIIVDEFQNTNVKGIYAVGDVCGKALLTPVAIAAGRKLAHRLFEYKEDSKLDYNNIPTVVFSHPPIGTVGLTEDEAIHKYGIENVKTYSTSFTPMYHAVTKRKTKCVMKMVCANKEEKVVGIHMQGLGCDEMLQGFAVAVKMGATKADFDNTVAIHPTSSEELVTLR", "assay": "Inhibition of recombinant human GR oxidoreductase activity by DTNB-reagent based spectrophotometric method", "summary_of_the_method": "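Recombinant hGR (7 nM) assayed at 37 °C in 40 mM HEPES pH 7.5 with 1 mM EDTA, 60 μM NADP+, 150 μM DTNB, 50 μM GSSG, 300 μM NADPH and 1.75% DMSO. TNB formation followed at 412 nm; at least three independent experiments, nonlinear regression.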"}, "[5]": {"assay": "Drug uptake in Leishmania infantum promastigotes at 25 uM after 1 hr by fluorescence microscopy analysis", "assay_type": "ADME", "details": "in vivo", "summary_of_the_method": "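Log-phase promastigotes exposed to 25 μM compound for 1 h at 26 °C, fixed in […], mounted on polylysine slides and imaged by fluorescence microscopy for blue compound fluorescence.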"}, "THP-1": {"tested_on": "THP-1", "assay": "Cytotoxicity against human THP-1 cells at 75 uM by LDH assay", "assay_type": "cell-based", "details": "thp-1, 75 µM", "summary_of_the_method": "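PMA-differentiated (100 ng/mL, 24 h) THP-1 macrophages infected with GFP-expressing amastigotes were exposed to compound, and viability was measured by LDH activity. The maximum concentration assayed was 75 μM. Three independent experiments.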"}}, "note": "Calls of active or inactive are those of the source. The rule behind the calls is not given here.", "data": [{"smiles": "NCCNCc1nccn1-c1ccc(-c2nc(CCc3ccc4ccccc4c3)cs2)c(OCCN2CCNC2=O)c1", "values": [{"measurement": "selectivity ratio", "setting": "[1]", "value": 2.1}, {"measurement": "selectivity ratio", "setting": "[2]", "value": 2.1}, {"measurement": "inhibition", "setting": "[3]", "value": 26, "unit": "%"}]}, {"smiles": "COc1cc(-n2cc(CCCCN)nn2)ccc1-c1nc(CCc2ccc(-c3ccccc3)cc2)cs1", "values": [{"measurement": "selectivity ratio", "setting": "[2]", "value": 1.9}]}, {"smiles": "NCCCCc1cn(-c2ccc(-c3nc(-c4ccccc4)c(-c4ccccc4)s3)c(OCCN3CCNC3=O)c2)nn1", "values": [{"measurement": "inhibition", "setting": "[4]", "value": "inactive"}]}, {"smiles": "NCCCCc1cn(-c2ccc(-c3nc(-c4ccccc4)cs3)c(OCCN3CCNC3=O)c2)nn1", "values": [{"measurement": "inhibition", "setting": "[4]", "value": "inactive"}]}, {"smiles": "NCCCCc1cn(-c2ccc(-c3nc(CCc4ccc(-c5ccccc5)cc4)c(-c4ccccc4)s3)c(OCCN3CCNC3=O)c2)nn1", "values": [{"measurement": "selectivity ratio", "setting": "[2]", "value": 1.3}]}, {"smiles": "NCCCCc1cn(-c2ccc(-c3nc(CCc4ccccc4)cs3)c(OCCN3CCNC3=O)c2)nn1.O=C(O)C(F)(F)F", "values": [{"measurement": "inhibition", "setting": "[4]", "value": "inactive"}, {"measurement": "Drug uptake", "setting": "[5]", "value": "Active"}]}, {"smiles": "NCCNCc1nccn1-c1ccc(-c2nc(CCc3ccc(-c4ccccc4)cc3)cs2)c(OCCN2CCNC2=O)c1", "values": [{"measurement": "inhibition", "setting": "[3]", "value": 32, "unit": "%"}]}, {"smiles": "NCCCCc1cn(-c2ccc(-c3nc(-c4ccc(-c5ccccc5)cc4)c(-c4ccccc4)s3)c(OCCN3CCNC3=O)c2)nn1", "values": [{"measurement": "selectivity ratio", "setting": "[2]", "value": 1.8}]}, {"smiles": "NCCCCc1cn(-c2ccc(-c3nc(CCc4ccc5ccccc5c4)cs3)c(OCCN3CCNC3=O)c2)nn1", "values": [{"measurement": "inhibition", "setting": "[4]", "value": "inactive"}]}, {"smiles": "NCCCCc1cn(-c2ccc(-c3nc(CCc4ccc(Oc5ccccc5)cc4)c(-c4ccccc4)s3)c(OCCN3CCNC3=O)c2)nn1", "values": [{"measurement": "selectivity ratio", "setting": "[2]", "value": "< 1"}]}, {"smiles": "COc1cc(-n2cc(CCCCN)nn2)ccc1-c1nc(CCc2ccccc2)cs1", "values": [{"measurement": "selectivity ratio", "setting": "[1]", "value": 1.8}]}, {"smiles": "NCCCCc1cn(-c2ccc(-c3nc(CCc4ccc(-c5ccccc5)cc4)cs3)c(OCCN3CCNC3=O)c2)nn1.O=C(O)C(F)(F)F", "values": [{"measurement": "inhibition", "setting": "[4]", "value": "inactive"}, {"measurement": "Activity", "setting": "THP-1", "value": 100, "unit": "%"}]}, {"smiles": "NCCCCc1cn(-c2ccc(-c3nc(-c4ccc(Oc5ccccc5)cc4)c(-c4ccccc4)s3)c(OCCN3CCNC3=O)c2)nn1", "values": [{"measurement": "selectivity ratio", "setting": "[2]", "value": "≥ 3.3"}]}, {"smiles": "NCCCc1cn(-c2ccc(-c3nc(CCc4ccc(-c5ccccc5)cc4)cs3)c(OCCN3CCNC3=O)c2)nn1.O=C(O)C(F)(F)F", "values": [{"measurement": "Activity", "setting": "THP-1", "value": 100, "unit": "%"}]}]}
